Test results as given in ChEMBL document CHEMBL1932986, “Synthesis and in vitro antimycobacterial activity of compounds derived from (R)- and (S)-2-amino-1-butanol - The crucial role of the configuration” (Eur J Med Chem, 2012).
≈ marks a conversion by molar mass, not a printed value. Calls of active or inactive are those of the source. The calls are words filed in the database; no cut-off is given here.

Legend:
[1] = system: Penicillium chrysogenum; experiment: Antifungal activity against Penicillium chrysogenum CECT 2802 at 2 mg/ml after 72 hrs by agar diffusion test; assay type: functional, organism-based
Method in brief: (§1)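 Agar diffusion: yeasts grown on yeast peptone dextrose agar and fungi on potato dextrose agar. Wells are filled with […] of compound solution in DMSO at various concentrations, and the clear-zone diameter is measured. Bracketed values give the lowest concentration (mg/ml) that produces a zone >11 mm. A first screen is run at 50 mg/ml.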

[2] = system: Saccharomyces cerevisiae; experiment: Antifungal activity against Saccharomyces cerevisiae ATCC 9763 at 2 mg/ml after 72 hrs by agar diffusion test; assay type: functional, organism-based; method in brief: as §1
[3] = system: Candida tropicalis; experiment: Antifungal activity against Candida tropicalis ATCC 20336 at 2 mg/ml after 72 hrs by agar diffusion test; assay type: functional, organism-based; method in brief: as §1
[4] = system: Escherichia coli; experiment: Antibacterial activity against Escherichia coli ATCC 8739 at 2 mg/ml after 24 hrs by agar diffusion test; assay type: functional, organism-based
Method in brief: (§2)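 Agar diffusion: wells in agar filled with […] DMSO solution of compound at various concentrations; diameter of clear zone around application point measured. Bacteria grown 24 h at 37 °C on nutrient agar. Compounds first screened at 50 mg/ml; those active then tested at lower concentrations. Bracketed value = lowest concentration (mg/ml) giving zone >11 mm, reported only if activity retained at ≤1.25 mg/ml.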

[5] = system: Micrococcus luteus; experiment: Antibacterial activity against Micrococcus luteus ATCC 9631 at 2 mg/ml after 24 hrs by agar diffusion test; assay type: functional, organism-based; method in brief: as §2
[6] = system: Micrococcus luteus; experiment: Antibacterial activity against Sarcina lutea ATCC 9341 at 2 mg/ml after 24 hrs by agar diffusion test; assay type: functional, organism-based; method in brief: as §2
[7] = system: Staphylococcus aureus; experiment: Antibacterial activity against Staphylococcus aureus NRRL B 313 at 2 mg/ml after 24 hrs by agar diffusion test; assay type: functional, organism-based
Method in brief: (§3)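 Agar diffusion: bacteria grown 24 h at 37 °C on nutrient agar. Wells in the agar are filled with […] of compound solution in DMSO at various concentrations. The diameter of the clear zone around the application point is measured. Bracketed values give the lowest concentration (mg/ml) that produces a zone >11 mm. A first screen is run at 50 mg/ml.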

[8] = system: Acinetobacter johnsonii; experiment: Antibacterial activity against Acinetobacter johnsonii ATCC 17909 at 2 mg/ml after 24 hrs by agar diffusion test; assay type: functional; method in brief: as §2
[9] = system: Bacillus cereus; experiment: Antibacterial activity against Bacillus cereus ATCC 11778 at 2 mg/ml after 24 hrs by agar diffusion test; assay type: functional, organism-based; method in brief: as §2
[10] = system: Bacillus mycoides; experiment: Antibacterial activity against Bacillus mycoides DSMZ 274 at 2 mg/ml after 24 hrs by agar diffusion test; assay type: functional, organism-based; method in brief: as §2
[11] = system: Priestia megaterium; experiment: Antibacterial activity against Bacillus megaterium NRRL 1353895 at 2 mg/ml after 24 hrs by agar diffusion test; assay type: functional, organism-based; method in brief: as §2
[12] = system: Bacillus; experiment: Antibacterial activity against Bacillus idosus B 241 at 2 mg/ml after 24 hrs by agar diffusion test; assay type: functional, organism-based; method in brief: as §2
[13] = system: Bacillus subtilis; experiment: Antibacterial activity against Bacillus subtilis ATCC 6633 at 2 mg/ml after 24 hrs by agar diffusion test; assay type: functional, organism-based; method in brief: as §2
[14] = system: Mycobacterium tuberculosis; experiment: Antimycobacterial activity against Mycobacterium tuberculosis H37Rv after 45 days; assay type: functional
Method in brief: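 Canetti proportion method. Compound in DMSO is added to Löwenstein–Jensen egg medium before coagulation (30 min, 85 °C), tested at three levels plus a lower one where needed. Tubes are inoculated with H37Rv at 10⁵ cells/ml and incubated 45 days at 37 °C. Colony counts versus drug-free control give percentage inhibition.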

[15] = system: Bacillus subtilis; experiment: Antibacterial activity against Bacillus subtilis ATCC 6633 at 50 mg/ml after 24 hrs by agar diffusion test; assay type: functional; method in brief: as §2
[16] = system: Bacillus; experiment: Antibacterial activity against Bacillus idosus B 241 at 50 mg/ml after 24 hrs by agar diffusion test; assay type: functional; method in brief: as §2
[17] = system: Priestia megaterium; experiment: Antibacterial activity against Bacillus megaterium NRRL 1353895 at 50 mg/ml after 24 hrs by agar diffusion test; assay type: functional; method in brief: as §2
[18] = system: Bacillus mycoides; experiment: Antibacterial activity against Bacillus mycoides DSMZ 274 at 50 mg/ml after 24 hrs by agar diffusion test; assay type: functional; method in brief: as §2
[19] = system: Bacillus cereus; experiment: Antibacterial activity against Bacillus cereus ATCC 11778 at 50 mg/ml after 24 hrs by agar diffusion test; assay type: functional; method in brief: as §2
[20] = system: Acinetobacter johnsonii; experiment: Antibacterial activity against Acinetobacter johnsonii ATCC 17909 at 50 mg/ml after 24 hrs by agar diffusion test; assay type: functional; method in brief: as §2
[21] = system: Staphylococcus aureus; experiment: Antibacterial activity against Staphylococcus aureus NRRL B 313 at 50 mg/ml after 24 hrs by agar diffusion test; assay type: functional; method in brief: as §3
[22] = system: Micrococcus luteus; experiment: Antibacterial activity against Sarcina lutea ATCC 9341 at 50 mg/ml after 24 hrs by agar diffusion test; assay type: functional; method in brief: as §3
[23] = system: Micrococcus luteus; experiment: Antibacterial activity against Micrococcus luteus ATCC 9631 at 50 mg/ml after 24 hrs by agar diffusion test; assay type: functional; method in brief: as §2
[24] = system: Escherichia coli; experiment: Antibacterial activity against Escherichia coli ATCC 8739 at 50 mg/ml after 24 hrs by agar diffusion test; assay type: functional; details: ATCC 8739, 24 h, read-out: DIZ; method in brief: as §2
[25] = system: Candida tropicalis; experiment: Antifungal activity against Candida tropicalis ATCC 20336 at 50 mg/ml after 72 hrs by agar diffusion test; assay type: functional; method in brief: as §1
[26] = system: Saccharomyces cerevisiae; experiment: Antifungal activity against Saccharomyces cerevisiae ATCC 9763 at 50 mg/ml after 72 hrs by agar diffusion test; assay type: functional; method in brief: as §1
[27] = system: Penicillium chrysogenum; experiment: Antifungal activity against Penicillium chrysogenum CECT 2802 at 50 mg/ml after 72 hrs by agar diffusion test; assay type: functional; method in brief: as §1
[28] = system: Bacillus subtilis; experiment: Antibacterial activity against Bacillus subtilis ATCC 6633 assessed as concentration required to produce >11 mm of zone of inhibition after 24 hrs by agar diffusion test; assay type: functional; method in brief: as §2
[29] = system: Bacillus; experiment: Antibacterial activity against Bacillus idosus B 241 assessed as concentration required to produce >11 mm of zone of inhibition after 24 hrs by agar diffusion test; assay type: functional; method in brief: as §2
[30] = system: Priestia megaterium; experiment: Antibacterial activity against Bacillus megaterium NRRL 1353895 assessed as concentration required to produce >11 mm of zone of inhibition after 24 hrs by agar diffusion test; assay type: functional; method in brief: as §2
[31] = system: Bacillus mycoides; experiment: Antibacterial activity against Bacillus mycoides DSMZ 274 assessed as concentration required to produce >11 mm of zone of inhibition after 24 hrs by agar diffusion test; assay type: functional; method in brief: as §2
[32] = system: Bacillus cereus; experiment: Antibacterial activity against Bacillus cereus ATCC 11778 assessed as concentration required to produce >11 mm of zone of inhibition after 24 hrs by agar diffusion test; assay type: functional; method in brief: as §2
[33] = system: Acinetobacter johnsonii; experiment: Antibacterial activity against Acinetobacter johnsonii ATCC 17909 assessed as concentration required to produce >11 mm of zone of inhibition after 24 hrs by agar diffusion test; assay type: functional; method in brief: as §2
[34] = system: Staphylococcus aureus; experiment: Antibacterial activity against Staphylococcus aureus NRRL B 313 assessed as concentration required to produce >11 mm of zone of inhibition after 24 hrs by agar diffusion test; assay type: functional; method in brief: as §3
[35] = system: Escherichia coli; experiment: Antibacterial activity against Escherichia coli ATCC 8739 assessed as concentration required to produce >11 mm of zone of inhibition after 24 hrs by agar diffusion test; assay type: functional; method in brief: as §2
[36] = system: Candida tropicalis; experiment: Antifungal activity against Candida tropicalis ATCC 20336 assessed as concentration required to produce >11 mm of zone of inhibition after 72 hrs by agar diffusion test; assay type: functional; method in brief: as §1
[37] = system: Saccharomyces cerevisiae; experiment: Antifungal activity against Saccharomyces cerevisiae ATCC 9763 assessed as concentration required to produce >11 mm of zone of inhibition after 72 hrs by agar diffusion test; assay type: functional; method in brief: as §1

In the case of `CC[C@H](CO)N1C(=O)c2ccccc2C1=O`, the “diameter of the inhibition zone (DIZ)” value [1] is reported as “inactive”, the “diameter of the inhibition zone (DIZ)” value [2] is reported as “inactive” and the “diameter of the inhibition zone (DIZ)” value [3] is reported as “inactive”. For the same molecule, the “diameter of the inhibition zone (DIZ)” value [4] was “inactive”, the “diameter of the inhibition zone (DIZ)” value [5] was “inactive” and the “diameter of the inhibition zone (DIZ)” value [6] was “inactive”. The “diameter of the inhibition zone (DIZ)” value [7] was “inactive”, the “diameter of the inhibition zone (DIZ)” value [8] was “inactive” and the “diameter of the inhibition zone (DIZ)” value [9] was “inactive”. The “diameter of the inhibition zone (DIZ)” value [10] was “inactive”, the “diameter of the inhibition zone (DIZ)” value [11] was “inactive” and the “diameter of the inhibition zone (DIZ)” value [12] was “inactive”. The “diameter of the inhibition zone (DIZ)” value [13] was “inactive”, the MIC [14] was greater than 22.8 µM and the “diameter of the inhibition zone (DIZ)” value [15] was “inactive”. For the same molecule, the “diameter of the inhibition zone (DIZ)” value [16] was “inactive”, the “diameter of the inhibition zone (DIZ)” value [17] was “inactive” and the “diameter of the inhibition zone (DIZ)” value [18] was “inactive”. The “diameter of the inhibition zone (DIZ)” value [19] was “inactive”, the “diameter of the inhibition zone (DIZ)” value [20] was “inactive” and the “diameter of the inhibition zone (DIZ)” value [21] was “inactive”. For the same molecule, the “diameter of the inhibition zone (DIZ)” value [22] was “inactive”, the “diameter of the inhibition zone (DIZ)” value [23] was “inactive” and the zone of inhibition at 50000 µg/mL [24] was 11 mm. The “diameter of the inhibition zone (DIZ)” value [25] was “inactive”, the “diameter of the inhibition zone (DIZ)” value [26] was “inactive” and the “diameter of the inhibition zone (DIZ)” value [27] was “inactive”.

`CC[C@H](CO)NCc1ccc2c(c1)Cc1ccccc1-2` was tested, and the “diameter of the inhibition zone (DIZ)” value [1] was “inactive”, the “diameter of the inhibition zone (DIZ)” value [2] was “inactive” and the “diameter of the inhibition zone (DIZ)” value [3] was “inactive”. For the same molecule, the “diameter of the inhibition zone (DIZ)” value [4] was “inactive”, the “diameter of the inhibition zone (DIZ)” value [5] was “inactive” and the “diameter of the inhibition zone (DIZ)” value [6] was “inactive”. The “diameter of the inhibition zone (DIZ)” value [7] was “inactive”, the “diameter of the inhibition zone (DIZ)” value [8] was “inactive” and the “diameter of the inhibition zone (DIZ)” value [9] was “inactive”. The “diameter of the inhibition zone (DIZ)” value [10] was “inactive”, the “diameter of the inhibition zone (DIZ)” value [11] was “inactive” and the “diameter of the inhibition zone (DIZ)” value [12] was “inactive”. For the same molecule, the “diameter of the inhibition zone (DIZ)” value [13] was “inactive”, the Activity [28] was 1.25 mg/mL and the Activity [29] was 0.6 mg/mL. It also gave an Activity [30] of 1.25 mg/mL, an Activity [31] of 1.25 mg/mL and an Activity [32] of 1.25 mg/mL. It also gave an Activity [33] of 1.25 mg/mL, an MIC [14] of 18.7 µM (≈ 5.01 µg/mL) and an Activity [34] of 1.25 mg/mL. The Activity [35] was 1.25 mg/mL, the Activity [36] was 0.06 mg/mL and the Activity [37] was 1.25 mg/mL. The zone of inhibition at 50000 µg/mL ([15]; ATCC 6633, 24 h, read-out: DIZ) was 18 mm, the zone of inhibition at 50000 µg/mL ([16]; B 241, 24 h, read-out: DIZ) was 17 mm and the zone of inhibition at 50000 µg/mL ([17]; NRRL 1353895, 24 h, read-out: DIZ) was 16 mm. It also gave a zone of inhibition at 50000 µg/mL ([18]; DSMZ 274, 24 h, read-out: DIZ) of 20 mm, a zone of inhibition at 50000 µg/mL ([19]; ATCC 11778, 24 h, read-out: DIZ) of 16 mm and a zone of inhibition at 50000 µg/mL ([20]; ATCC 17909, 24 h, read-out: DIZ) of 17 mm. It also gave a zone of inhibition at 50000 µg/mL ([21]; NRRL B 313, 24 h, read-out: DIZ) of 17 mm, a zone of inhibition at 50000 µg/mL ([22]; ATCC 9341, 24 h, read-out: DIZ) of 18 mm and a zone of inhibition at 50000 µg/mL ([23]; ATCC 9631, 24 h, read-out: DIZ) of 16 mm. The zone of inhibition at 50000 µg/mL [24] was 16 mm, the zone of inhibition at 50000 µg/mL ([25]; ATCC 20336, 72 h, read-out: DIZ) was 21 mm and the zone of inhibition at 50000 µg/mL ([26]; ATCC 9763, 72 h, read-out: DIZ) was 20 mm. For the same molecule, the zone of inhibition at 50000 µg/mL ([27]; CECT 2802, 72 h, read-out: DIZ) was 30 mm.
